Source: ChEMBL document CHEMBL4257498, “Antitumor effects of melanin from Lachnum YM226 and its derivative in H22 tumor-bearing mice” (Medchemcomm, 2018)
Active and inactive are the calls of the source. The rule behind the calls is not given here.

Key:
[1] = test system: Mus musculus; test: Toxicity in Kunming mouse implanted with mouse H22 cells assessed as increase in body weight at 200 mg/kg, ig once daily for 12 days measured every 3 days during compound dosing; assay type: organism-based; settings: in vivo, po
How it was run: (§1)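 H22 sc tumor-bearing mice were dosed intragastrically once daily for 12 days (0.2 mL, n = 10). Mice were weighed every three days and doses adjusted accordingly. Body weight gain = (final – initial body weight)/initial body weight.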

[2] = test system: Mus musculus; test: Immunosuppressive effect in Kunming mouse implanted with mouse H22 cells assessed as spleen index at 50 mg/kg, ig once daily for 12 days measured at 24 hrs post last dose (reference value: 0.54 +/- 0.09%); assay type: ADME, organism-based; settings: in vivo, po
[3] = test system: H22; test: Antitumor activity against mouse H22 cells implanted in Kunming mouse assessed as tumor growth inhibition at 200 mg/kg, ig once daily for 12 days measured at 24 hrs post last dose relative to control; assay type: functional; settings: H22, po, read-out: TGI
How it was run: (§2)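 Sc H22 implant (0.2 mL, 1 × 10^6 cells per mL, right axilla). Intragastric dosing started 3 days later, once daily for 12 days in 0.2 mL; saline control; 10 mice per group. Tumors were excised and weighed 24 h after the last dose. Inhibition rate = (1 – mean treated tumor weight/mean model tumor weight) × 100%. Caliper volume taken every 2 days as A × B2/2.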

[4] = test system: Mus musculus; test: Renal toxicity in Kunming mouse implanted with mouse H22 cells assessed as increase in serum CRE level at 50 to 200 mg/kg, ig once daily for 12 days measured at 24 hrs post last dose; assay type: organism-based; settings: in vivo, po
How it was run: (§3)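 Mice bore sc H22 tumors and received intragastric doses once daily for 12 days (n = 10). Blood was drawn from the orbital venous plexus 24 h after the last dose. It was allowed to clot and centrifuged at 3000g for 10 min, and the serum was stored at –80 °C. AST, ALT, CRE, BUN and UA were measured with commercial kits.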

[5] = test system: Mus musculus; test: Renal toxicity in Kunming mouse implanted with mouse H22 cells assessed as increase in serum BUN level at 50 to 200 mg/kg, ig once daily for 12 days measured at 24 hrs post last dose; assay type: organism-based; settings: in vivo, po; how it was run: as §3
[6] = test system: H22; test: Antitumor activity against mouse H22 cells implanted in Kunming mouse assessed as necrotic and apoptotic region at 50 to 200 mg/kg, ig once daily for 12 days measured at 24 hrs post last dose by hematoxylin and eosin staining based microscopic method; assay type: functional, organism-based
How it was run: (§4)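 H22 cells given 0.2 mL of 1 × 10^6 cells per mL subcutaneously in the right axilla. Treatment began on day 3, […]. Dosing was intragastric in saline, once daily for 12 days, n = 10 per group. Mice were killed 24 h after the last dose. Tumors were fixed in buffered neutral 10% formalin, paraffin-embedded, cut at 4 μm, HE-stained and examined by light microscopy at 400×.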

[7] = test system: H22; test: Antitumor activity against mouse H22 cells implanted in Kunming mouse assessed as tumor growth inhibition at 50 mg/kg, ig once daily for 12 days measured at 24 hrs post last dose relative to control; assay type: functional; settings: H22, po, read-out: TGI; how it was run: as §2
[8] = test system: Mus musculus; test: Immunostimulatory activity in Kunming mouse implanted with mouse H22 cells assessed as increase in serum TNFalpha level at 200 mg/kg, ig once daily for 12 days measured at 24 hrs post last dose by ELISA; assay type: functional, organism-based
How it was run: (§5)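 Serum came from H22 sc tumor-bearing mice dosed intragastrically once daily for 12 days, collected 24 h after the last dose from the orbital plexus (3000g, 10 min, stored at –80 °C). IL-2, IL-6, TNF-α, IFN-γ, VEGF and bFGF were measured by commercial ELISA kits following the manufacturer's protocol.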

[9] = test system: Mus musculus; test: Immunostimulatory activity in Kunming mouse implanted with mouse H22 cells assessed as increase in serum IL-6 level at 200 mg/kg, ig once daily for 12 days measured at 24 hrs post last dose by ELISA; assay type: functional, organism-based; how it was run: as §5
[10] = test system: Mus musculus; test: Immunostimulatory activity in Kunming mouse implanted with mouse H22 cells assessed as increase in serum IL-6 level at 50 mg/kg, ig once daily for 12 days measured at 24 hrs post last dose by ELISA; assay type: functional, organism-based; how it was run: as §5
[11] = test system: Mus musculus; test: Immunosuppressive effect in Kunming mouse implanted with mouse H22 cells assessed as liver index at 50 mg/kg, ig once daily for 12 days measured at 24 hrs post last dose (reference value: 4.17 +/- 0.68%); assay type: ADME, organism-based; settings: in vivo, po
[12] = test system: H22; test: Antitumor activity against mouse H22 cells implanted in Kunming mouse assessed as decrease in nuclear to cytoplasmic ratio at 50 to 200 mg/kg, ig once daily for 12 days measured at 24 hrs post last dose by hematoxylin and eosin staining based microscopic method; assay type: functional, organism-based; how it was run: as §4
[13] = test system: Mus musculus; test: Decrease in serum bFGF level in Kunming mouse implanted with mouse H22 cells at 50 to 200 mg/kg, ig once daily for 12 days measured at 24 hrs post last dose by ELISA; assay type: functional, organism-based; how it was run: as §5
[14] = test system: Mus musculus; test: Decrease in leukocyte infiltration in Kunming mouse implanted with mouse H22 cells at 50 to 200 mg/kg, ig once daily for 12 days measured at 24 hrs post last dose by hematoxylin and eosin staining based microscopic method; assay type: functional, organism-based; how it was run: as §4
[15] = test system: Mus musculus; test: Immunosuppressive effect in Kunming mouse implanted with mouse H22 cells assessed as liver index at 200 mg/kg, ig once daily for 12 days measured at 24 hrs post last dose (reference value: 4.17 +/- 0.68%); assay type: ADME, organism-based; settings: in vivo, po
[16] = test system: Mus musculus; test: Decrease in tumor hemorrhage in Kunming mouse implanted with mouse H22 cells at 50 to 200 mg/kg, ig once daily for 12 days measured at 24 hrs post last dose by hematoxylin and eosin staining based microscopic method; assay type: functional, organism-based; how it was run: as §4
[17] = test system: Mus musculus; test: Immunostimulatory activity in Kunming mouse implanted with mouse H22 cells assessed as increase in serum IL-2 level at 50 mg/kg, ig once daily for 12 days measured at 24 hrs post last dose by ELISA; assay type: functional, organism-based; how it was run: as §5
[18] = test system: Mus musculus; test: Immunosuppressive effect in Kunming mouse implanted with mouse H22 cells assessed as spleen index at 200 mg/kg, ig once daily for 12 days measured at 24 hrs post last dose (reference value: 0.54 +/- 0.09%); assay type: ADME, organism-based; settings: in vivo, po
[19] = test system: Mus musculus; test: Decrease in serum VEGF level in Kunming mouse implanted with mouse H22 cells at 50 to 200 mg/kg, ig once daily for 12 days measured at 24 hrs post last dose by ELISA; assay type: functional, organism-based; how it was run: as §5
[20] = test system: Mus musculus; test: Immunosuppressive effect in Kunming mouse implanted with mouse H22 cells assessed as thymus index at 200 mg/kg, ig once daily for 12 days measured at 24 hrs post last dose (reference value: 0.13 +/- 0.06%); assay type: ADME, organism-based; settings: in vivo, po
[21] = test system: Mus musculus; test: Hepatotoxicity in Kunming mouse implanted with mouse H22 cells assessed as increase in serum ALT level at 50 to 200 mg/kg, ig once daily for 12 days measured at 24 hrs post last dose; assay type: toxicity, organism-based; settings: in vivo, po; how it was run: as §3
[22] = test system: H22; test: Antitumor activity against mouse H22 cells implanted in Kunming mouse assessed as decrease in hepatoma cell density at 200 mg/kg, ig once daily for 12 days measured at 24 hrs post last dose by hematoxylin and eosin staining based microscopic method; assay type: functional, organism-based; how it was run: as §4
[23] = test system: Mus musculus; test: Immunosuppressive effect in Kunming mouse implanted with mouse H22 cells assessed as thymus index at 50 mg/kg, ig once daily for 12 days measured at 24 hrs post last dose (reference value: 0.13 +/- 0.06%); assay type: ADME, organism-based; settings: in vivo, po
[24] = test system: Mus musculus; test: Immunostimulatory activity in Kunming mouse implanted with mouse H22 cells assessed as increase in serum IL-2 level at 200 mg/kg, ig once daily for 12 days measured at 24 hrs post last dose by ELISA; assay type: functional, organism-based; how it was run: as §5
[25] = test system: Mus musculus; test: Hepatotoxicity in Kunming mouse implanted with mouse H22 cells assessed as increase in serum AST level at 50 to 200 mg/kg, ig once daily for 12 days measured at 24 hrs post last dose; assay type: toxicity, organism-based; settings: in vivo, po; how it was run: as §3
[26] = test system: Mus musculus; test: Immunostimulatory activity in Kunming mouse implanted with mouse H22 cells assessed as increase in serum IFNgamma level at 200 mg/kg, ig once daily for 12 days measured at 24 hrs post last dose by ELISA; assay type: functional, organism-based; how it was run: as §5
[27] = test system: Mus musculus; test: Toxicity in Kunming mouse implanted with mouse H22 cells assessed as increase in body weight at 50 mg/kg, ig once daily for 12 days measured every 3 days during compound dosing; assay type: organism-based; settings: in vivo, po; how it was run: as §1
[28] = test system: Mus musculus; test: Renal toxicity in Kunming mouse implanted with mouse H22 cells assessed as increase in serum UA level at 50 to 200 mg/kg, ig once daily for 12 days measured at 24 hrs post last dose; assay type: organism-based; settings: in vivo, po; how it was run: as §3
[29] = test system: H22; test: Antitumor activity against mouse H22 cells implanted in Kunming mouse assessed as tumor growth inhibition administered ig once daily for 12 days measured at 24 hrs post last dose; assay type: functional; how it was run: as §2

Molecule `COc1c(O)cc2cc(C(=O)O)n(C)c2c1C1=c2cc(C(=O)O)[nH]c2=C(Cc2cc(C(=O)O)[nH]c2C(=O)O)C(=O)C1=O` has an Activity [1] of 7.56 g, an Activity_index [2] of 0.48% and an inhibition in vivo at 200 mg/kg [3] of 35%. The Activity [4] was “Non-Toxic”, the Activity [5] was “Non-Toxic” and the Activity [6] was “Active”. The inhibition in vivo at 50 mg/kg [7] was 32.3%, the Activity [8] was “Active” and the Activity [9] was “Active”. The Activity [10] was “Active”, the Activity_index [11] was 3.72% and the Activity [12] was “Active”. The Activity [13] was “Active”, the Activity [14] was “Active” and the Activity_index [15] was 3.79%. For the same molecule, the Activity [16] was “Active”, the Activity [17] was “Active” and the Activity_index [18] was 0.48%. The Activity [19] was “Active”, the Activity_index [20] was 0.16% and the Activity [21] was “Non-Toxic”. The Activity [22] was “Active”, the Activity_index [23] was 0.15% and the Activity [24] was “Active”. The Activity [25] was “Non-Toxic”, the Activity [26] was “Active” and the Activity [27] was 8.2 g. The Activity [28] was “Non-Toxic” and the TGI [29] was “Dose-dependent effect”.
